A selection: hits, their analogues and other compounds. The true share with any hit is near 5%.
CSC inhib – blocks cancer stem cells; AID 2717; cancer stem cell-like cells viability, luminescence; inhibition, % at 7.5 µM; 1.1% of 300,000 active; in the data active = inhibition above about 75%; tested in HMLE shEcad cells
UPR CHOP act – activators of apoptotic arm of unfolded protein response (CHOP); CHO-CHOP luciferase reporter, UPR activation, luminescence; percent of tunicamycin response over DMSO baseline; activation, % at 10 µM; 0.34% of 330,000 active; AID 449763;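 active = at 10 µM dose, activation of 40% or more, normalized to positive control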;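 also: 100% = tunicamycin at 10 µg/mL and 0% = DMSO alone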
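Material: CHO-CHOP cells, stable luciferase reporter of PERK-eIF2a-CHOP signalling; quantity: 500 reporter cells seeded per well; buffer or medium: F12 medium containing 10% fetal bovine serum; compound: one dose, 10 µM in 0.5% DMSO; incubation: 6 h compound treatment, 37 °C; measured by: Steady-Glo luciferase luminescence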
T cruzi repl – blocks replication of Trypanosoma cruzi | 1.4% of 300,000 active | T. cruzi beta-gal in NIH3T3, luminescence, 90 h | AID 1885 | inhibition, % (concentration not given with the values);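 active = mean inhibition across valid replicates above about 55%, limit read from the data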;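 also: signal also drops with host cell toxicity which is not excluded here; 0% = plate median of DMSO wells and 100% = zero luminescence signal; higher percent means less beta-gal luminescence so fewer parasites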
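System: Mouse NIH/3T3 fibroblasts infected with β-gal-expressing T. cruzi Tulahuen C4 | Quantity: NIH/3T3 cells, 5,000 per well | Reagent: 5000 reporter trypomastigotes per well | Dosing: Compound pinned at 50 nL/well, DMSO | Schedule: 3 h host attachment, then at least 90 h co-culture | Detection: GalScreen luminescence, 60 min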
Beta apoptosis – beta cell apoptosis inhibition | INS-1E cytokine-induced death, ATP luminescence, 48 h; percent of positive-control rescue, neutral wells zero | protection from apoptosis, % (no concentration beside the values) | 0.8% of 300,000 active | AID 435005;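 active = Every replicate reaches about 75%, or at least half do and their mean reaches it too, limit read from the data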;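 also: 0% = cytokine-treated negative control wells and 100% = positive control rescue; higher means more ATP so stronger rescue from cytokine killing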
UPR XBP1 act – adaptive UPR (XBP1) activation; AID 463104; CHO-XBP1 luciferase reporter, IRE1-XBP1 UPR activation, luminescence; percent of tunicamycin response, DMSO as zero; activation, % at 20 µM; 0.33% of 330,000 active;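 active = versus positive control, 20 µM dose yields 30% or more activation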;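 also: 100% = tunicamycin at 10 µg/mL and 0% = DMSO only wells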
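Material: CHO-XBP1 cells stably carrying IRE1-XBP1-driven luciferase reporter / Amount: 1000 cells per well / Compound: 20 µM, 1% DMSO / Times: 6 h treatment, 37 °C / Detection: luciferase luminescence / Measure: % activation of reporter signal versus tunicamycin and DMSO controls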
Mdm2-MdmX inh – human Mdm2/MdmX binding inhibition; SaOS-2 split-luciferase Mdm2/MdmX complementation, luminescence; inhibition, % at 8 µM; O15151+Q00987; 3% of 330,000 active;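 active = inhibition of at least 50% at 8 µM in the primary screen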
Mdm2-MdmX conf – confirmation of human Mdm2/MdmX interaction inhibitors; shares compounds with Mdm2-MdmX inh; 55% of 10,000 active; inhibition, % at 8 µM; Mdm2-MdmX binding, luminescent assay; in the data active = inhibition above about 40%
Full FLuc ctr – full-length luciferase inhibition in Mdm2/MdmX counter-screen. shares compounds with Mdm2-MdmX inh. SaOS-2 full-length luciferase counterscreen, luminescence. inhibition, % at 8 µM. 77% of 6,200 active;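 active = mean inhibition at 8 µM reaching about 37%, which flags the compound as non-specific, limit read from the data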;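 also: p53-null SaOS-2 cells with luciferase driven by a doxycycline-inducible promoter; compound on cells about two nights before reading with doxycycline added after day one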
An asterisk follows results filed as active.

How did Clc1ccc(N2CCN(c3ncnc4c3oc3ccccc34)CC2)cc1 do in these assays?
CSC inhib: 13; UPR CHOP act: 1; T cruzi repl: -17; Beta apoptosis: -5; UPR XBP1 act: 6; Mdm2-MdmX inh: 58*; Mdm2-MdmX conf: 10

What do the screens show for `CCCn1c(N)c(N(CCOC)C(=O)c2cc3ccccc3cc2OC)c(=O)[nH]c1=O`?
CSC inhib: -5; UPR CHOP act: 1; Beta apoptosis: -6; UPR XBP1 act: 0; Mdm2-MdmX inh: 20

Results for N#Cc1ccccc1S(=O)(=O)N1CCN(c2nc(-c3cccnc3)nc3ccccc23)CC1 ?
UPR CHOP act: 1; UPR XBP1 act: 3; Mdm2-MdmX inh: 54*; Mdm2-MdmX conf: 47*; Full FLuc ctr: 76*

How did CCn1c(O)c(N=NC(=O)CNC(=O)Cc2ccccc2)c2ccccc21 do in these assays?
CSC inhib: 12; UPR CHOP act: 2; T cruzi repl: -10; Beta apoptosis: -3; UPR XBP1 act: 0; Mdm2-MdmX inh: -2

Results for CCCSc1nc2c(cnn2-c2ccc(C)cc2)c(=O)[nH]1 ?
CSC inhib: 35; UPR CHOP act: -1; T cruzi repl: 12; Beta apoptosis: 1; UPR XBP1 act: 1; Mdm2-MdmX inh: 50*; Mdm2-MdmX conf: 12

What do the screens show for `O=C(c1ccc(S(=O)(=O)c2cccc(Cl)c2)c([N+](=O)[O-])c1)N1CCN(c2ccccn2)CC1`?
CSC inhib: 51; UPR CHOP act: -2; T cruzi repl: 6; Beta apoptosis: -6; UPR XBP1 act: 0; Mdm2-MdmX inh: 73*; Mdm2-MdmX conf: 68*; Full FLuc ctr: 58*

Results for FC(F)(F)c1cccc(NC(=S)NNC(=S)NCc2ccccc2)c1 ?
CSC inhib: 57; UPR CHOP act: -1; T cruzi repl: 24; Beta apoptosis: -2; UPR XBP1 act: 1; Mdm2-MdmX inh: 18

What do the screens show for `COc1ccc(Nc2nc(N)c([N+](=O)[O-])c(NCc3ccccc3)n2)cc1`?
CSC inhib: 5; UPR CHOP act: 3; T cruzi repl: 19; Beta apoptosis: -8; UPR XBP1 act: 8; Mdm2-MdmX inh: 27

Results for O=C(COc1ccc(Cl)cc1)Nc1ccccc1C(=O)NCc1ccco1 ?
CSC inhib: 23; UPR CHOP act: 6; T cruzi repl: 19; Beta apoptosis: -2; UPR XBP1 act: 4; Mdm2-MdmX inh: 73*; Mdm2-MdmX conf: -19

How did CCOc1ccc(-n2c(-c3ccc(OC)cc3)c[n+]3c2CCCCC3)cc1 do in these assays?
CSC inhib: 34; UPR CHOP act: 0; T cruzi repl: 53; Beta apoptosis: 97*; UPR XBP1 act: 3; Mdm2-MdmX inh: 56*; Mdm2-MdmX conf: 47*; Full FLuc ctr: 46*

Results for CC(=O)Nc1ccc(Oc2sc(C(=O)c3ccccc3)c(N)c2C#N)cc1 ?
CSC inhib: 35; UPR CHOP act: 5; T cruzi repl: 4; Beta apoptosis: -37; UPR XBP1 act: -5; Mdm2-MdmX inh: 61*; Mdm2-MdmX conf: 29; Full FLuc ctr: 78*

How did COc1ccccc1NC(=O)N(Cc1ccco1)Cc1cc2ccc(C)c(C)c2[nH]c1=O do in these assays?
CSC inhib: -23; UPR CHOP act: 1; T cruzi repl: 7; Beta apoptosis: -10; UPR XBP1 act: -2; Mdm2-MdmX inh: 50

What do the screens show for `O=c1cc(-c2ccc(O)cc2)oc2ccccc12`?
CSC inhib: -2; UPR CHOP act: 5; T cruzi repl: 12; Beta apoptosis: -6; UPR XBP1 act: 10; Mdm2-MdmX inh: -22

What do the screens show for `CC(=O)c1ccc(NC(=O)COC(=O)c2c3c(nc4ccccc24)/C(=C\c2cccs2)CCC3)cc1`?
CSC inhib: 117*; UPR CHOP act: 5; T cruzi repl: 43; Beta apoptosis: 3; UPR XBP1 act: -4; Mdm2-MdmX inh: 66*; Mdm2-MdmX conf: 35

What do the screens show for `COc1ccc(C(=O)O/N=C(\N)c2ccccc2)cc1OC`?
CSC inhib: -6; UPR CHOP act: 6; T cruzi repl: 10; Beta apoptosis: 4; UPR XBP1 act: 11; Mdm2-MdmX inh: 62*; Mdm2-MdmX conf: -10

Results for O=C(/C=C/c1cccs1)N1CCC2(CC1)Oc1ccc(Cl)cc1C(=O)C21CC(c2cccnc2)=NO1 (stereo not drawn) ?
CSC inhib: 45; UPR CHOP act: 1; T cruzi repl: 15; Beta apoptosis: 14; UPR XBP1 act: -2; Mdm2-MdmX inh: 67*; Mdm2-MdmX conf: 27

How did COc1ccc(CN(C)C2CCN(C)CC2)cc1OC do in these assays?
CSC inhib: 2; UPR CHOP act: 1; T cruzi repl: 5; Beta apoptosis: -3; UPR XBP1 act: -3; Mdm2-MdmX inh: 21

What do the screens show for `C=CCNc1nc(Nc2ccc(-c3nc4ccccc4o3)cc2)nc(N2CCOCC2)n1`?
CSC inhib: 61; UPR CHOP act: -1; T cruzi repl: 45; Beta apoptosis: 2; UPR XBP1 act: 1; Mdm2-MdmX inh: -4

Results for COc1ccc(C(=O)N[C@H](C(=O)Nc2nc3ccccc3[nH]2)C(C)C)cc1 ?
CSC inhib: 41; UPR CHOP act: 3; T cruzi repl: 25; Beta apoptosis: 42; UPR XBP1 act: 19; Mdm2-MdmX inh: 19

What do the screens show for `Cc1cc(C(F)(F)F)n(-c2nc(C(=O)NN)cs2)n1`?
CSC inhib: -2; UPR CHOP act: 3; T cruzi repl: 22; Beta apoptosis: 1; UPR XBP1 act: 1; Mdm2-MdmX inh: 10

How did O=C(CCN1C(=O)COc2ccccc21)NCc1cccnc1 do in these assays?
CSC inhib: -8; UPR CHOP act: -3; T cruzi repl: -11; Beta apoptosis: -6; UPR XBP1 act: 0; Mdm2-MdmX inh: 14

Results for COC(=O)N1C(=O)[C@@](c2ccccc2)(C(C)C)N1C(=O)OC ?
CSC inhib: 16; UPR CHOP act: 0; T cruzi repl: -12; Beta apoptosis: 0; UPR XBP1 act: -4; Mdm2-MdmX inh: 55*; Mdm2-MdmX conf: 31

Results for Cc1cc(Br)c(OCc2ccc(C(=O)N/N=C/c3ccc[nH]3)cc2)c(Br)c1 ?
CSC inhib: 98*; UPR CHOP act: 41*; Beta apoptosis: 117*; UPR XBP1 act: 99*; Mdm2-MdmX inh: 98*; Mdm2-MdmX conf: 94*; Full FLuc ctr: 11
